Source: ChEMBL document CHEMBL4715838, “Novel diosgenin derivatives containing 1,3,4-oxadiazole/thiadiazole moieties as potential antitumor agents: Design, synthesis and cytotoxic evaluation” (Eur J Med Chem, 2020)
The source made the active and inactive calls. The rule behind the calls is not given here.

Experiments:
HepG2 [1] = assay: Cytotoxicity against human HepG2 cells assessed as reduction in cell viability measured after 48 hrs by MTT assay; assay type: functional, cell-based; conditions: HepG2, 48 h
In short: (§1)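 Cells in DMEM with 10% FBS, penicillin/streptomycin, 37 °C, 5% CO2. Seeded at 5×10^3 per well directly into medium holding graded concentrations of sample and incubated 48 h. MTT (5 mg/mL in PBS) added for 4 h, medium replaced with DMSO, absorbance read at 492 nm. IC50 taken as the concentration giving 50% inhibition of proliferation; three replicates, means ± SD.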

A549 [2] = assay: Cytotoxicity against human A549 cells assessed as reduction in cell viability measured after 48 hrs by MTT assay; assay type: functional, cell-based; conditions: A549, 48 h; in short: as §1
MCF7 = assay: Cytotoxicity against human MCF7 cells assessed as reduction in cell viability measured after 48 hrs by MTT assay; assay type: functional, cell-based; conditions: MCF7, 48 h; in short: as §1
HCT-116 = assay: Cytotoxicity against human HCT-116 cells assessed as reduction in cell viability measured after 48 hrs by MTT assay; assay type: functional, cell-based; conditions: HCT-116, 48 h; in short: as §1
GES1 = assay: Cytotoxicity against human GES1 cells assessed as reduction in cell viability measured after 48 hrs by MTT assay; assay type: cell-based; conditions: GES1, 48 h; in short: as §1
A549 [3] = assay: Induction of apoptosis in human A549 cells assessed as cell rounding at 15 to 30 uM measured after 48 hrs by phase contrast microscopic analysis; assay type: functional, cell-based; conditions: dose 15-30 µM
In short: (§2)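 A549 seeded at 2×10^5 cells/well and allowed to settle 24 h. Then exposed 48 h to test compound (15 or 30 μM) or diosgenin (30 μM); controls received 0.1% DMSO. Cell shape examined by phase contrast microscopy.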

A549 [4] = assay: Induction of apoptosis in human A549 cells assessed as cell shrinkage at 15 to 30 uM measured after 48 hrs by phase contrast microscopic analysis; assay type: functional, cell-based; conditions: dose 15-30 µM; in short: as §2
A549 [5] = assay: Induction of apoptosis in human A549 cells assessed as membrane blebbing at 15 to 30 uM measured after 48 hrs by phase contrast microscopic analysis; assay type: functional, cell-based; conditions: dose 15-30 µM; in short: as §2
A549 [6] = assay: Induction of apoptosis in human A549 cells assessed as formation of apoptotic bodies at 15 to 30 uM measured after 48 hrs by phase contrast microscopic analysis; assay type: functional, cell-based; conditions: dose 15-30 µM; in short: as §2
A549 [7] = assay: Induction of apoptosis in human A549 cells assessed as chromatin condensation at 15 to 30 uM measured after 48 hrs by DAPI staining based fluorescence microscopic analysis; assay type: functional, cell-based; conditions: dose 15-30 µM
In short: (§3)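 A549 plated at 2×10^5 cells/well and grown 24 h. Treated 48 h with test compound (15 or 30 μM) or diosgenin (30 μM); vehicle control 0.1% DMSO. Fixed in 4% formaldehyde 1 h at 4 °C, stained with 5 μM DAPI for 10 min at 37 °C in the dark, and viewed by fluorescence microscopy.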

A549 [8] = assay: Induction of apoptosis in human A549 cells assessed as nuclear fragmentation at 15 to 30 uM measured after 48 hrs by DAPI staining based fluorescence microscopic analysis; assay type: functional, cell-based; conditions: dose 15-30 µM; in short: as §3
A549 [9] = assay: Induction of apoptosis in human A549 cells assessed as early apoptotic cells at 15 uM after 48 hrs by AnnexinV-FITC/propidium iodide staining based flow cytometry analysis (reference value: 0.5 to 2.3 %); assay type: functional
A549 [10] = assay: Induction of apoptosis in human A549 cells assessed as late apoptotic cells at 15 uM after 48 hrs by AnnexinV-FITC/propidium iodide staining based flow cytometry analysis (reference value: 1 to 3.1 %); assay type: functional
A549 [11] = assay: Induction of apoptosis in human A549 cells assessed as early apoptotic cells at 30 uM after 48 hrs by AnnexinV-FITC/propidium iodide staining based flow cytometry analysis (reference value: 0.5 to 2.3 %); assay type: functional
A549 [12] = assay: Induction of apoptosis in human A549 cells assessed as late apoptotic cells at 30 uM after 48 hrs by AnnexinV-FITC/propidium iodide staining based flow cytometry analysis (reference value: 1 to 3.1 %); assay type: functional
A549 [13] = assay: Induction of apoptosis in human A549 cells assessed as increase in cleaved caspase 3 expression at 7.5 to 30 uM by Western blot analysis; assay type: functional, cell-based; conditions: dose 7.5-30 µM
In short: (§4)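 A549 treated with compound (0, 7.5, 15, 30 μM) or diosgenin (0, 15, 30 μM), lysed in RIPA and boiled 10 min. 30 μg protein run on 10% SDS-PAGE, blotted to nitrocellulose, blocked in 5% BSA. Primary antibodies used at 1:1000, HRP secondary at 1:5000 for 2 h, ECL detection. β-actin served as loading control.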

A549 [14] = assay: Induction of apoptosis in human A549 cells assessed as increase in cleaved caspase 9 expression at 7.5 to 30 uM by Western blot analysis; assay type: functional, cell-based; conditions: dose 7.5-30 µM; in short: as §4
A549 [15] = assay: Induction of apoptosis in human A549 cells assessed as increase in cleaved PARP expression at 7.5 to 30 uM by Western blot analysis; assay type: functional, cell-based; conditions: dose 7.5-30 µM; in short: as §4
A549 [16] = assay: Induction of mitochondrial depolarization in human A549 cells assessed as increase in depolarized cell population measured after 48 hrs by JC1 dye based flow cytometry; assay type: functional; conditions: dose 15-30 µM
A549 [17] = assay: Induction of mitochondrial depolarization in human A549 cells assessed as depolarized cell population at 15 uM measured after 48 hrs by JC1 dye based flow cytometry (reference value: 0.4%); assay type: functional
A549 [18] = assay: Induction of mitochondrial depolarization in human A549 cells assessed as depolarized cell population at 30 uM measured after 48 hrs by JC1 dye based flow cytometry (reference value: 0.4%); assay type: functional
A549 [19] = assay: Induction of apoptosis in human A549 cells assessed as increase in Bax expression by Western blot analysis; assay type: functional, cell-based; conditions: dose 7.5-30 µM; in short: as §4
A549 [20] = assay: Induction of apoptosis in human A549 cells assessed as decrease in Bcl-2 expression by Western blot analysis; assay type: functional, cell-based; conditions: dose 7.5-30 µM; in short: as §4
A549 [21] = assay: Induction of apoptosis in human A549 cells assessed as increase in cyto-c expression by Western blot analysis; assay type: functional, cell-based; conditions: dose 7.5-30 µM; in short: as §4
HepG2 [22] = assay: Potency index, ratio of diosgenin IC50 to test compound IC50 for cytotoxicity against human HepG2 cells assessed as reduction in cell viability; assay type: functional
A549 [23] = assay: Potency index, ratio of diosgenin IC50 to test compound IC50 for cytotoxicity against human A549 cells assessed as reduction in cell viability; assay type: functional

Structure (SMILES): CC(=O)O[C@H]1CC[C@@]2(C)C(=CC[C@H]3[C@@H]4C[C@@H]5O[C@H](CC[C@H](C)c6nnc(-c7cccnc7)s6)[C@@H](C)[C@@H]5[C@@]4(C)CC[C@@H]32)C1
- IC50 (HepG2 [1]): 11.7 µM
- IC50 (A549 [2]): 3.93 µM
- IC50 (MCF7): > 100 µM
- IC50 (HCT-116): 29.6 µM
- IC50 (GES1): 420 µM
- Activity (A549 [3]): Active
- Activity (A549 [4]): Active
- Activity (A549 [5]): Active
- Activity (A549 [6]): Active
- Activity (A549 [7]): Active
- Activity (A549 [8]): Active
- Activity (A549 [9]): 21%
- Activity (A549 [10]): 15.1%
- Activity (A549 [11]): 60%
- Activity (A549 [12]): 21.3%
- Activity (A549 [13]): Active
- Activity (A549 [14]): Active
- Activity (A549 [15]): Active
- Activity (A549 [16]): Dose-dependent effect
- Activity (A549 [17]): 7.5%
- Activity (A549 [18]): 26%
- Activity (A549 [19]): Dose-dependent effect
- Activity (A549 [20]): Dose-dependent effect
- Activity (A549 [21]): Dose-dependent effect
- Ratio IC50 (HepG2 [22]): 2.9
- Ratio IC50 (A549 [23]): 6.7
